From the RNAGym collection of RNA variant scans (doi:10.1126/science.aae0568)
Fewer inactive variants are shown than the library holds.

B1: tRNA (parent)
chain: GUUCCGUUGGCGUAAUGGUAACGCGUCUCCCUCCUAAGGAGAAGACUGCGGGUUCGAGUCCCGUACGGAACG

Variants of: B1
Experiment: yeast fitness relative to wild type (ratio to wild type); higher = fitter; tRNA-Arg(CCU), competitive growth, 37 C, YPD
In short: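 The tRNA-Arg(CCU) gene variants were made by chemical synthesis with a 3% per-site mutation rate at 69 sites and inserted at the native genomic locus of Saccharomyces cerevisiae. After pooling, the strains were competed in YPD at 37°C for 24 hours in six parallel replicates. Gene amplicons from the start population and each end population were read by 100-nucleotide paired-end sequencing, and Darwinian fitness relative to wild type was taken from genotype frequency changes. Genotypes needed ≥ 100 starting reads, and estimates < 0.5 were set to 0.5.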

Variant | yeast fitness
G17A C46U | 0.878
G17A C55A | 0.547
G17A C55G | ≤ 0.5
G17A C55U C62U | ≤ 0.5
G17A C60G | 0.586
G17A C60G C61G | ≤ 0.5
G17A C61A G63A G67A | 0.542
G17A C61G G68A | ≤ 0.5
G17A C61U C66U | 0.599
G17A C62A | 0.558
G17A C62U | 0.736
G17A C62U A69U | 0.587
G17A C66A | 0.647
G17A G18A | 0.65
G17A G18A A42C C55U | 0.508
G17A G18C | 0.63
G17A G23C C33G C46A C66A | ≤ 0.5
G17A G25A | 0.886
G17A G25C A65C | 0.611
G17A G39C G56C | ≤ 0.5
G17A G41A | 0.665
G17A G41C A43G G58C | ≤ 0.5
G17A G48C C62A | 0.549
G17A G50C | 0.647

Variant | yeast fitness
G17A G52A | 0.549
G17A G56A C66U | 0.678
G17A G56C G58C G63A | ≤ 0.5
G17A G56C G58C G68A | ≤ 0.5
G17A G58A | 0.794
G17A G68A | 0.81
G17A G68C | 0.928
G17A U19A C24U G25C | ≤ 0.5
G17A U19A C30U G67A | ≤ 0.5
G17A U19A G23A C31U C34A G48C C62U | ≤ 0.5
G17A U19C | 0.95
G17A U26C | 0.784
G17A U26G C29G C62U A70G | ≤ 0.5
G17A U28A A37G | ≤ 0.5
G17A U28C A42C C62U A70U | ≤ 0.5
G17A U28C C46U G63A | ≤ 0.5
G17A U28G A42G G68U | ≤ 0.5
G17A U28G C30G A40C A42U | ≤ 0.5
G17A U32A G67C | 0.6
G17A U32C | 0.704
G17A U32C A40G | 0.573
G17A U32C A40G A70G | ≤ 0.5
G17A U32G | 0.572
G17A U47C A57G A69U | ≤ 0.5

Variant | yeast fitness
G17A U54A | 0.566
G17A U54A A70G | ≤ 0.5
G17A U54C U59C C61G | ≤ 0.5
G17A U59C | 0.62
G17A U64C | 0.878
G17C A20C C34A U47A A57U | ≤ 0.5
G17C A20C C49U G52A C61A C62G | ≤ 0.5
G17C A20C G52C | ≤ 0.5
G17C A20G C46A C60U | ≤ 0.5
G17C A20U A42U G67A | ≤ 0.5
G17C A20U C27U U53C | 0.619
G17C A20U C33G A70U | ≤ 0.5
G17C A20U G52C | ≤ 0.5
G17C A21C U28C C60A A65G | ≤ 0.5
G17C A21G A40C G44C C61A | 0.622
G17C A21G C27U C33G A42U | 0.621
G17C A21G U26G | ≤ 0.5
G17C A21G U59G A65C | ≤ 0.5
G17C A36G A45G | 0.505
G17C A36G A57G C66U A69C | 0.59
G17C A36G C49U C66U A69C | 0.598
G17C A36G C66U A69C | 0.803
G17C A37C A40C C61U G68A | ≤ 0.5
G17C A37G A40C | 0.619

Variant | yeast fitness
G17C A37G C55U | ≤ 0.5
G17C A37G G56C | ≤ 0.5
G17C A37U A42U C49G G51A C61U | ≤ 0.5
G17C A40G G41A G56C | ≤ 0.5
G17C A42C | 0.618
G17C A42C C55U | ≤ 0.5
G17C A42C C61A | ≤ 0.5
G17C A42C G68A | ≤ 0.5
G17C A42G A70G | ≤ 0.5
G17C A43U | 0.589
G17C A43U G48A C66G | ≤ 0.5
G17C A45U A65C | ≤ 0.5
G17C A57G | 0.68
G17C A57G G67A | 0.56
G17C A69C | 0.658
G17C A69U | 0.624
G17C A70C | 0.751
G17C A70G | 0.616
G17C A70U | 0.713
G17C C22A C31G C55G A70U | 0.527
G17C C22A C31G C55G G68A | 0.587
G17C C22A U28C A40G A45C C66G A69U | ≤ 0.5
G17C C22A U32C | 0.553
G17C C22G | 0.619

Variant | yeast fitness
G17C C22G C30U G41C | 0.612
G17C C22G C30U G41C C46U | 0.708
G17C C22G U26C U47A C66G | ≤ 0.5
G17C C22U C30U A37U | ≤ 0.5
G17C C22U C49G | ≤ 0.5
G17C C22U C60G | 0.719
G17C C24A | 0.56
G17C C24A A36U G41C | ≤ 0.5
G17C C24A A45C | 0.508
G17C C24A U47A | ≤ 0.5
G17C C24A U47A C66U A69U | ≤ 0.5
G17C C24G C34U | 0.527
G17C C24G G63C | ≤ 0.5
G17C C24G U28A C30U | 0.646
G17C C24G U28A C30U C49U A65U A69C | ≤ 0.5
G17C C24U | 0.607
G17C C24U A36G | 0.607
G17C C24U G41A | ≤ 0.5
G17C C27G C29A | ≤ 0.5
G17C C27U C34U A42U | ≤ 0.5
G17C C27U C61A | 0.537
G17C C27U G67C | ≤ 0.5
G17C C27U U53G | ≤ 0.5
G17C C29A A36G A43U | ≤ 0.5

Variant | yeast fitness
G17C C29A A57U | ≤ 0.5
G17C C29G A37C U64C | 0.771
G17C C29G A43G | ≤ 0.5
G17C C29G A65C | 0.629
G17C C29G G39A | ≤ 0.5
G17C C30G A57C C61G | 0.613
G17C C30G C33G | ≤ 0.5
G17C C30G C49U A57C C61G | ≤ 0.5
G17C C30G C55G A70G | ≤ 0.5
G17C C30G C60G G63A A65U C66U | 0.549
G17C C31A | 0.551
G17C C31A C60A A65U | 0.532
G17C C31G A45C U54C C55A | ≤ 0.5
G17C C33A C55A | 0.672
G17C C33G A70G | ≤ 0.5
G17C C33G G48U | ≤ 0.5
G17C C33G U59G A69U | 0.665
G17C C33U | 0.556
G17C C33U A37C | ≤ 0.5
G17C C33U A43G | ≤ 0.5
G17C C34A A42U A43C | ≤ 0.5
G17C C34U | 0.529
G17C C46G | 0.747
G17C C49G | 0.743

Variant | yeast fitness
G17C C49U G63C | ≤ 0.5
G17C C55A | ≤ 0.5
G17C C55G | 0.616
G17C C55U | 0.598
G17C C61U C62U C66A | 0.593
G17C C62U A65C | 0.593
G17C C66U | 0.705
G17C G18C | 0.576
G17C G18C A20G C30A G50A A69C | ≤ 0.5
G17C G18C C30G U53A U64G | ≤ 0.5
G17C G18C C31G A42G | ≤ 0.5
G17C G18C G63C U64C | ≤ 0.5
G17C G18C U19G C24G | ≤ 0.5
G17C G23A G25C C29G A36U G39A C46U C55U | ≤ 0.5
G17C G23C | 0.517
G17C G23C A43U C49A C66U A70U | 0.603
G17C G23U U28A C31G | 0.655
G17C G25A U32A A43G A57U | 0.546
G17C G25C | 0.658
G17C G25C C30U A65C | ≤ 0.5
G17C G25C C66U | ≤ 0.5
G17C G25C G50A U59C G68A | ≤ 0.5
G17C G25C U26A C29G A36U G39A C46U C55U | ≤ 0.5
